Shown are actives, neighbours in structure and some others; about 2.7% of the full set was active somewhere.
PAFAH1B3 FP inh = inhibitors of human PAFAH1B3; Q15102; recombinant PAFAH1B3, FP-rhodamine probe, fluorescence polarization; inhibition, % at 3.39 µM; 340,000 compounds, 0.28% hits; AID 492972;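 active = inhibition above the screen-wide average of all tested compounds plus 3 SD, cut at about 25% in these data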;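 also: 0% = enzyme with DMSO only and 100% = wells lacking PAFAH1B3 protein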
PAFAH2 inh = inhibitors of human PAFAH2 | recombinant PAFAH2, FP-rhodamine activity probe, fluorescence polarization | inhibition, % at 3.39 µM | 340,000 compounds, 0.99% hits | AID 492956;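 active = inhibition above the mean over all tested compounds plus 3 SD, cut at about 30% in these data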;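 also: inhibitors block probe labeling of enzyme so polarization drops; 0% = enzyme with DMSO and 100% = wells lacking PAFAH2 protein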
pPAFAH inh = pPAFAH (human) enzyme inhibition | Q13093 | recombinant pPAFAH, FP-rhodamine probe fluorescence polarization | inhibition, % at 3.39 µM | 330,000 compounds, 1.5% hits | AID 463082;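 active = inhibition above the mean inhibition across the screen plus 3 SD, cut at about 25% in these data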;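 also: inhibitors block binding of the rhodamine activity-based probe so polarization drops; 0% = enzyme with DMSO and 100% = wells lacking pPAFAH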
PAFAH1B2 inh = PAFAH1B2 (human) inhibition; inhibition, % at 3.39 µM; recombinant PAFAH1B2, FP-rhodamine activity probe, fluorescence polarization; AID 492953; 340,000 compounds, 1.2% hits;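 active = inhibition above the mean of all tested compounds plus 3 SD, cut at about 24% in these data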;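 also: 0% = enzyme with DMSO and 100% = wells lacking PAFAH1B2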
ARFGAP1 inh = inhibits rat ARF GTPase activating protein 1. Arfgap1-stimulated ARF1 GTP hydrolysis, GDP FP detection. inhibition, % at 16.5 µM. 360,000 compounds, 0.26% hits. AID 651572;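 active = inhibition above a per-plate limit, mean inhibition of low control wells plus 3 SD, cut at about 25% in these data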;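 also: 0% = DMSO wells with enzyme and 100% = wells lacking Arfgap1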
Target sequence (Q62848 1-136 limits assumed): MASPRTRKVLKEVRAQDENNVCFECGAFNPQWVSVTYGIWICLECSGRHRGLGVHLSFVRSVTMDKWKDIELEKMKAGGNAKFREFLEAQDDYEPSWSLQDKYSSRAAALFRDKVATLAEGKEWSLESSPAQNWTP
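System: truncated rat Arfgap1 GAP domain / Medium: HEPES-based buffer, pH 7.5 / Also added: N-terminally truncated human ARF1-GTP substrate / Incubation: enzyme reaction 120 min at 25 °C after 20 min preincubation / Measured by: FP of antibody-bound GDP Alexa 633 tracer, ex 620/em 688 nm / Replicates: singlicate, each compound tested once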
ASAP1 inh = ASAP1 ArfGAP inhibition | Q9ULH1 | inhibition, % at 16.5 µM | AID 624377 | 360,000 compounds, 0.19% hits | ASAP1-stimulated ARF1 GTP hydrolysis, GDP FP detection; in the data active = inhibition above about 25%;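 also: 0% = vehicle with enzyme and substrate and 100% = no enzyme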
Target sequence (Q9ULH1 325-724 limits assumed): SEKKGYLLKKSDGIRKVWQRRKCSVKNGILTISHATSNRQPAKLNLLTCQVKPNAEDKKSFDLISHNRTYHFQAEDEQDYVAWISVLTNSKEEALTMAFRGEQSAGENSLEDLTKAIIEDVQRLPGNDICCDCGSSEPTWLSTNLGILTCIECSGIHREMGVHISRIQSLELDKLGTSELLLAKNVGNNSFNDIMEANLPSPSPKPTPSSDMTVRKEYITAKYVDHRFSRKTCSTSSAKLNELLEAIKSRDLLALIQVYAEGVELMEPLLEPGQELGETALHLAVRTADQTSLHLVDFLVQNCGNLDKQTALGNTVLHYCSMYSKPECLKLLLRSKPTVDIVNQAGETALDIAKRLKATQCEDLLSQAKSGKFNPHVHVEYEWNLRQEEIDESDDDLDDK
PAFAH2 FP conf = confirmation of human PAFAH2 inhibitors; inhibition, % at 3.39 µM; recombinant PAFAH2, FP-rhodamine activity probe, fluorescence polarization; shares compounds with PAFAH2 inh; 2,300 compounds, 65% hits;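 active = mean inhibition over three repeats above a set limit taken from the earlier primary screen, cut at about 30% in these data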;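 also: inhibitor blocks binding of rhodamine activity probe so polarization falls; 0% = enzyme with DMSO and 100% = wells lacking PAFAH2 protein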
Starred values were filed as active, the others as inactive; . = not tested or not shown.

SMILES	PAFAH1B3 FP inh	PAFAH2 inh	pPAFAH inh	PAFAH1B2 inh	ARFGAP1 inh	ASAP1 inh	PAFAH2 FP conf
O=C(N/N=C/c1coc2ccccc2c1=O)c1cc(Br)c(O)c(Br)c1	4.4	71.1*	.	4.5	1.9	-8.0	54.8*
COc1ccc(-c2csc(NC(=O)c3nc(-c4ccccc4)oc3C)n2)cc1	-2.5	-0.6	3.7	-2.4	11.0	-3.4	.
C#CCNC(=O)C[C@H]1C[C@@]2(C(=O)OC)C(=C[C@H](C(C)(C)C)O[C@@H]2C)N(Cc2ccc3c(c2)OCO3)C1=O	.	.	.	.	3.5	1.2	.
O=c1[nH]cc(-c2ccc(Br)cc2)n1Cc1ccccc1	9.8	3.3	3.8	15.5	5.5	-4.4	.
CC(=Nc1ccc(Cl)cc1N)c1c(O)cc(C)oc1=O	.	.	.	.	-6.8	10.9	.
CC(=O)c1ccc(NC(=O)c2ccc(NC(=O)CCS(=O)(=O)c3cccs3)cc2)cc1	-0.5	71.6*	0.8	-0.3	1.2	3.8	58.2*
CCCCc1nnn2c1C1c3cc(Br)ccc3CCN1C(=O)C2 (stereo not drawn)	.	.	.	.	7.8	5.9	.
O=C(COC(=O)/C=C/c1ccc(OC(F)F)cc1)NC1CCCCCCC1	2.9	66.1*	-0.1	1.6	10.3	-3.3	71.4*
CCN(CC)S(=O)(=O)c1ccc(C)c(NC(=O)COC(=O)CCC(=O)c2cccs2)c1	-0.6	9.4	6.5	-0.3	-1.5	9.6	.
C=CCN1C(=O)/C(=C2/Sc3ccccc3N2CC)SC1=S	0.7	1.2	11.3	2.8	-7.7	1.1	.
Oc1ccc(Cl)cc1N=Nc1ccccc1	9.5	9.3	1.8	0.8	1.4	3.0	.
COc1ccc(CCn2cnn3c(=O)c4ccccc4nc3c2=O)cc1OC	.	.	.	.	3.4	11.3	.
Oc1ccc2c(c1)OCC1(O)Cc3cc(O)c(O)cc3C21 (stereo not drawn)	11.2	34.2*	.	12.7	6.2	3.3	11.7
CCCCCCC(=O)N=Nc1c(O)[nH]c2ccc([N+](=O)[O-])cc12	8.2	-1.8	5.7	1.2	6.4	-8.0	.
COc1ccccc1CN(C)C(=O)CN1CCN(S(=O)(=O)c2ccc3c(c2)OCCCO3)CC1	4.1	-3.4	4.6	6.3	-6.1	7.1	.
Cc1nn(C2CCS(=O)(=O)C2)c(Cl)c1/C=C/C(=O)OCC(=O)Nc1ccccc1[N+](=O)[O-] (stereo not drawn)	1.2	75.2*	5.5	3.9	2.4	10.0	74.0*
O=C(COC(=O)/C=C/c1cccs1)Nc1ccccc1Cl	4.9	57.9*	4.6	-4.6	4.3	6.2	36.5*
NS(=O)(=O)c1cccc(NC(=O)COC(=O)c2ccccc2C(=O)c2ccccc2)c1	-3.6	53.7*	8.0	-3.0	-2.8	-16.4	51.3*
CC1(C)OC(=O)NC1c1ccccc1 (stereo not drawn)	.	.	.	.	-5.4	-5.7	.
CCN(CC(=O)Nc1c(F)cccc1F)C(=O)C1CCN(S(=O)(=O)c2ccccc2C(=O)OC)CC1	-2.4	3.2	.	5.5	4.1	5.7	.
O=C(NCCc1ccccc1Cl)[C@@H]1CCCN1C(=O)[C@@H](NC(=O)N1CCOCC1)c1ccccc1	.	.	.	.	-10.7	-0.7	.
COC(=O)c1ccc(C(=O)Nc2ccc3c(c2)C(=O)NC3=O)cc1	-4.4	-2.5	2.7	-1.1	23.3	13.8	.
COc1cc(OC)c(N(C)C(=O)c2cc3c(s2)-c2ccccc2S(=O)(=O)C3)cc1Cl	10.0	31.2*	-4.2	6.0	0.6	1.1	2.7
O=C(COC(=O)c1cccc(-n2cnnn2)c1)Nc1c(Cl)cccc1C(F)(F)F	-1.7	42.1*	-5.2	2.8	11.8	-0.2	21.6
CN(C)S(=O)(=O)c1cccc(COC(=O)c2ccc3c(c2)OCO3)c1	3.4	31.0*	7.6	2.9	-0.4	1.1	25.1
SMILES	PAFAH1B3 FP inh	PAFAH2 inh	pPAFAH inh	PAFAH1B2 inh	ARFGAP1 inh	ASAP1 inh	PAFAH2 FP conf
COc1ccc([C@@H]2CC=C(C(=O)O)[C@H](c3ccccc3F)N2S(=O)(=O)c2ccccc2C)cc1	14.4	4.2	4.7	11.3	-6.2	-2.8	.
COc1cc(OC)cc(-c2sc3ccc(OC)cc3c2C#CCO)c1	-4.7	-13.8	-1.8	-4.9	19.7	12.4	.
COc1cc(/C=C/C(=O)OCC(=O)Nc2cc(S(=O)(=O)N3CCCC3)ccc2Cl)cc(OC)c1OC	6.3	30.8*	7.7	0.3	3.7	-5.1	26.0
COc1cccc(NC(=O)COC(=O)C2CC3CCCC(C2)C3=O)c1 (stereo not drawn)	-1.6	58.1*	-2.5	9.4	-19.0	9.9	54.2*
CCCS(=O)(=O)NC(=O)C1(C)CCN(C(=O)Cc2ccc(OC)cc2)C1 (stereo not drawn)	.	.	.	.	15.5	-11.7	.
COc1ccccc1C(=O)NNC(=O)c1ccc(NS(=O)(=O)c2cccs2)cc1	8.5	-9.2	11.9	2.9	17.3	-0.1	.
CCOc1ncccc1C(=O)OCC(=O)Nc1cc(S(=O)(=O)N(CC)CC)ccc1C	4.4	64.9*	19.2	-1.2	-0.1	-3.0	49.4*
O=C(COC(=O)c1cccc(S(=O)(=O)N2CCCC2)c1)Nc1ccccc1	8.0	72.4*	7.7	4.8	3.6	-1.0	76.3*
O=C(c1ccccc1)n1nc(-c2ccccc2)nc1NCc1ccco1	10.4	8.7	2.9	2.6	7.3	15.7	.
CC(=O)c1cccc(NC(=O)COC(=O)CCC(=O)c2cccs2)c1	2.5	5.7	.	2.1	-6.7	6.4	.
COc1cc(-c2cccs2)cc(=O)c2c(C)oc(C)c12	7.3	32.2*	22.1	4.0	-4.8	-6.0	5.9
Cc1ccc(C(=O)OCC(=O)c2ccccc2)cc1	-5.3	37.5*	7.6	-4.4	13.9	-6.0	24.2
Cc1ccccc1NC(=O)COC(=O)c1cccc(S(=O)(=O)N2CCCCC2)c1	7.6	45.4*	8.1	2.0	-6.0	-5.4	28.2
COC(=O)c1cc2c(c3c4cc(F)ccc4n(S(=O)(=O)c4ccccc4)c13)C(=O)N(Cc1ccccc1)C2	.	.	.	.	-3.6	3.2	.
CCCC(C)NC(=O)COC(=O)c1cccc(NS(C)(=O)=O)c1 (stereo not drawn)	1.3	37.1*	3.6	2.5	5.5	8.2	21.9
O=C(COC(=O)/C=C/c1ccco1)NCc1ccc(Cl)cc1	1.6	42.8*	-3.1	3.7	0.3	-3.2	37.8*
N#Cc1c(-c2ccccc2)nc(SCC(=O)Nc2ccccc2F)[nH]c1=O	10.6	-6.6	-3.6	4.1	-1.2	4.7	.
CCCCn1c(N)c(N(CCC(C)C)C(=O)COC(=O)c2sccc2C)c(=O)[nH]c1=O	9.9	-1.7	-4.5	4.2	-8.3	-1.3	.
O=[N+]([O-])c1ccccc1S(=O)(=O)Nc1cccc(-c2ccc(N3CCCC3)nn2)c1	2.6	108.7*	3.1	2.0	-1.1	-10.8	4.3
